Consider two molecules from ChEMBL document CHEMBL1123096, “Alpha-adrenoreceptor reagents. 3. Synthesis of some 2-substituted 1,4-benzodioxans as selective presynaptic alpha 2-adrenoreceptor antagonists” (J Med Chem, 1985).

Test [1] has as its target T1, Adrenergic receptor alpha-2 (Rattus norvegicus, UniProt P22086+P19328+P22909).
T1 sequence (P22086 whole entry): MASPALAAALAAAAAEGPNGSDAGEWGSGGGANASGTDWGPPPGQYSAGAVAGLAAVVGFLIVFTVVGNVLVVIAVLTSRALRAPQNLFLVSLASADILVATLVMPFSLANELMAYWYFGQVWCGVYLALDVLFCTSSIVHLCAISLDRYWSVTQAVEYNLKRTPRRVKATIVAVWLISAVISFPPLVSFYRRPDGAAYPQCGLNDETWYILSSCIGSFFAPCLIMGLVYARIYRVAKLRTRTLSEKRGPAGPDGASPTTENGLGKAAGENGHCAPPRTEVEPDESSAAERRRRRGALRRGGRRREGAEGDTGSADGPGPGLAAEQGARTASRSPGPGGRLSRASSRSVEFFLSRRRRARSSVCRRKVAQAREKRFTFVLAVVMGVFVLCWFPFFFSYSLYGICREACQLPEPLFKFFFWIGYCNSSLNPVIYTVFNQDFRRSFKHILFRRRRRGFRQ
T1 sequence (P19328 whole entry): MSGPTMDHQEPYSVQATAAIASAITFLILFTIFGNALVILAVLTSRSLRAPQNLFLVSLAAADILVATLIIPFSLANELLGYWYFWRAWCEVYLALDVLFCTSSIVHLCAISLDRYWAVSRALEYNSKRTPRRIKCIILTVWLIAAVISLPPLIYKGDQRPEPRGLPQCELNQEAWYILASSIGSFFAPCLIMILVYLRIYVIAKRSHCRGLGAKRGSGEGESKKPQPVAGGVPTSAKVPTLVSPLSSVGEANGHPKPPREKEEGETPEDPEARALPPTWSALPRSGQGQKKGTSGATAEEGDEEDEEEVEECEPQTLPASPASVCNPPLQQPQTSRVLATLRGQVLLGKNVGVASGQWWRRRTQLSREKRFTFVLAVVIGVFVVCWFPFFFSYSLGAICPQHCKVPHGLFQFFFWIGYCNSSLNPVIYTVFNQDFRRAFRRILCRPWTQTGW
T1 sequence (P22909 whole entry): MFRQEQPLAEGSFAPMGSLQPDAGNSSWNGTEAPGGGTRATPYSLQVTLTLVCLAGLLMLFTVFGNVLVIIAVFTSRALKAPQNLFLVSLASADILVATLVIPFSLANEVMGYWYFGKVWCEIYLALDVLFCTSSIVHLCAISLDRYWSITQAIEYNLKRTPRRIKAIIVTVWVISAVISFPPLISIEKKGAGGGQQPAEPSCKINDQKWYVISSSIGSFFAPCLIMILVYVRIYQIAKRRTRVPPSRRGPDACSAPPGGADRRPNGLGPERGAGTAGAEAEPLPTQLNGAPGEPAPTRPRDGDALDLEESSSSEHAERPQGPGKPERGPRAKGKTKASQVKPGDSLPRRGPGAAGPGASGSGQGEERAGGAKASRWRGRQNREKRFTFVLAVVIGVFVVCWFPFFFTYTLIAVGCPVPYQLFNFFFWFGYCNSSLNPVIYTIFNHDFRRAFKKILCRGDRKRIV
The test can be described thus: Alpha-2 adrenergic receptor antagonist activity in a rat vas deferens assay. Values ranges from 8.37-9.10. Type of test: functional. An outline of the steps: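 pA2 at presynaptic α2-adrenoreceptors in field-stimulated rat vas deferens. Tissue was held in Krebs solution (NaCl 118 mM, KCl 4.7 mM, CaCl2 2.5 mM, KH2PO4 1.2 mM, MgSO4 0.6 mM, NaHCO3 25 mM, dextrose 11.1 mM) gassed with 95% O2/5% CO2 at 30 °C. Stimulation was 3-ms pulses, 40 V, 0.1 Hz, with contractions recorded isometrically. Twitches were inhibited by clonidine (110 nM).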

In test [2] the target is T2, Adrenergic receptor alpha-2 (Rattus norvegicus) (UniProt P22086+P19328+P22909). The test can be described thus: Presynaptic antagonist activity towards alpha-2 adrenergic receptor. The test is classed as functional. An outline of the steps:
(§1)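 Vas deferens from rat or mouse; the mouse tissue was in Mg-free Krebs at 30 °C under 0.5 g tension, stimulated at 0.1 Hz, 3 ms, 100–140 V, giving a twitch of about 100 mg. […] Standard curves were run before and after the test curve.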

Test [3] has as its target T3, Adrenergic receptor alpha-1 (Rattus norvegicus) (UniProt P15823+P23944+P43140). The test can be described thus: post-synaptic antagonist activity towards alpha-1 adrenergic receptor was determined. Concentration giving a dose response to phenylephrine (idazoxan=1) was reported. Type of test: functional. An outline of the steps: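 Rat anococcygeus, postsynaptic α1 antagonism. At least five phenylephrine concentration–response curves were run alone, then at least four with the antagonist present.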

Test [4] deals with T3, Adrenergic receptor alpha-1 (Rattus norvegicus). The test can be described thus: Alpha-1 adrenergic receptor binding activity relative to idazoxan. Type of test: protein assay.
Test [5] deals with Adrenergic receptor alpha (Rattus norvegicus) (UniProt P15823+P23944+P43140+P22086+P19328+P22909). The test can be described thus: Selectivity as ratio […] against alpha-2 receptor to that of alpha-1 receptor. Type of test: protein assay.
The target of test [6] is T2, Adrenergic receptor alpha-2 (Rattus norvegicus). The test can be described thus: Alpha-2 adrenergic receptor antagonist activity compared to idazoxan. The test is classed as functional. An outline of the steps:
as §1

Test [7] concerns the target T4, Adrenergic receptor alpha-1 (Rattus norvegicus, UniProt P15823+P23944+P43140).
T4 sequence (P15823 whole entry): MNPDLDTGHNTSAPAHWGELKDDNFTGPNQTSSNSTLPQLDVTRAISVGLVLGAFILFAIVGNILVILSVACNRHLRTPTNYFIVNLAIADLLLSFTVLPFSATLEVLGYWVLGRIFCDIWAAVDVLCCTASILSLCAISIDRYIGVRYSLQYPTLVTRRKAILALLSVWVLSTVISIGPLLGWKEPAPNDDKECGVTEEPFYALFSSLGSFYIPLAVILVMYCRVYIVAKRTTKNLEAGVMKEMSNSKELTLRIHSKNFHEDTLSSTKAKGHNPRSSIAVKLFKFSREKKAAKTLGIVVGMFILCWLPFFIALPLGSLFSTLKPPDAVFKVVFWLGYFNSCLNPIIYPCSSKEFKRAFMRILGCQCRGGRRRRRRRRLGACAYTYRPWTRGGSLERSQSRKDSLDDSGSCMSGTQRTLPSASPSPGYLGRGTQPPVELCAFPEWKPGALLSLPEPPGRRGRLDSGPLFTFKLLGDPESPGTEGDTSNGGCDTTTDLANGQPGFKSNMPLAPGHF
T4 sequence (P23944 whole entry): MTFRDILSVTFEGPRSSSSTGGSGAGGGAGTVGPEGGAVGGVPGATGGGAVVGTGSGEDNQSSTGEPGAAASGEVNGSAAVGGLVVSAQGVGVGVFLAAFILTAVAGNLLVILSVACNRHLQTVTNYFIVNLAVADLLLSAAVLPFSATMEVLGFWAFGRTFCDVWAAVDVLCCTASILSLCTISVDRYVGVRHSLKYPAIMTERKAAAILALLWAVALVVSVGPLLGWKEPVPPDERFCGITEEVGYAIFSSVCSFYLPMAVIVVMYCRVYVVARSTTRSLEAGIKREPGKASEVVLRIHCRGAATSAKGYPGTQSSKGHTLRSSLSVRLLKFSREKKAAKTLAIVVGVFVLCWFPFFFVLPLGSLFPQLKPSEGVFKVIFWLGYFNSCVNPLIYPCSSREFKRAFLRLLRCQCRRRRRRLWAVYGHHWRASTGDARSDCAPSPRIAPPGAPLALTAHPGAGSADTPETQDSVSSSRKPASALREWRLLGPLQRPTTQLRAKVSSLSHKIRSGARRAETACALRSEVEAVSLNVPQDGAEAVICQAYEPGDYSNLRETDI
T4 sequence (P43140 whole entry): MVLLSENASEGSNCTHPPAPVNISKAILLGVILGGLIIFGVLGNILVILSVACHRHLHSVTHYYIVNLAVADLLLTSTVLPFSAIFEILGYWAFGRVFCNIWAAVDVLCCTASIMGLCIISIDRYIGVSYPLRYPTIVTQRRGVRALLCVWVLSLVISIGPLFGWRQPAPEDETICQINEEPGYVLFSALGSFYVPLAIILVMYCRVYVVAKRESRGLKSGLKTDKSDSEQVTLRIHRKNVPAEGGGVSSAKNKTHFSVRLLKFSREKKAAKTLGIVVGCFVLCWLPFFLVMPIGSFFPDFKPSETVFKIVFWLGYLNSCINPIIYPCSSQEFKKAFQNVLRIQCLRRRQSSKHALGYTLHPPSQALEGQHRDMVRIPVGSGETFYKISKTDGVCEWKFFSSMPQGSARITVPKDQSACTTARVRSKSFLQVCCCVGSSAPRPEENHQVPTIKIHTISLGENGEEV
The test can be described thus: Alpha-1 adrenergic receptor antagonist activity in a rat anococcygeus. Values ranges from 6.29-6.54. Type of test: functional.

The target in test [8] is T1, Adrenergic receptor alpha-2. The test can be described thus: Alpha-2 adrenergic receptor antagonist activity in a rat vas deferens assay. Values ranges from 7.77-8.21. Type of test: functional, tissue-based.
Test [9] addresses T4, Adrenergic receptor alpha-1. The test can be described thus: Alpha-1 adrenergic receptor activity in a rat anococcygeus. Values ranges from 5.49-6.90.
Test [10] deals with T3, Adrenergic receptor alpha-1 (Rattus norvegicus). The test can be described thus: Alpha-1 adrenergic receptor antagonist activity relative to idazoxan. Type of test: functional. An outline of the steps: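 The agonist was phenylephrine, tested on isolated rat anococcygeus under 0.5 g initial tension. At least five phenylephrine dose-response curves were run alone, then at least four in the presence of the analogue.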

Molecules are shown by their SMILES.

Take `c1ccc(COC2(C3=NCCN3)COc3ccccc3O2)cc1` (centres undefined): the pA2 was determined as 8.68 in test [1] and 6.39 in test [7]. The same molecule gave a potency relative to idazoxan in [2] of 2. The same molecule had a Postsynaptic antagonist in test [3] of 3. In addition, the values for the Relative potency in test [4] and in test [6] were 1.2 and 1.5, respectively. For the same molecule, in test [5], the Ratio came out at 0.7.
Consider `C1=C(C2(C3=NCCN3)COc3ccccc3O2)CC1.Cl` (centres undefined), for which the pA2 in test [8] came to 8.21; in test [9], 6.9. Besides, in [2], the potency relative to idazoxan is 0.3. This molecule also displayed a Postsynaptic antagonist in [3] of 0.13. In addition, the Ratio in [5] is 2.3. Moreover, the Relative potency in test [10] and in test [6] was 0.3 in each case.

Usually pA2 stands for a measure of antagonist potency on a negative log scale. High values mean a more potent antagonist, low ones a weaker antagonist.
